Hits are enriched below; roughly 2.6% of the tested compounds scored in any of these assays.
Platelet DG rel: platelet dense granule release activity; human platelet-rich plasma, SFLLRN dense granule ATP release, luminescence; inhibition, %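 (compounds screened at 7.5 µM in platelet-rich plasma)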; 300,000 compounds, 0.22% hits; AID 1663;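 active means mean replicate score, as percent of positive control, at or above 50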
SENP6 block: SENP6 protease inhibition. Q9GZR1. Recombinant SENP6 catalytic domain, aminoluciferin luminescence. inhibition, % at 10 µM. 330,000 compounds, 1.8% hits. AID 2599;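 active means inhibition above about 50% at the single tested dose, limit read from the data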;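 further: plate controls were DMSO wells with enzyme for no effect and DMSO wells lacking enzyme for full effect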
SENP1 FRET inh: SENP1 (human) catalytic domain inhibition. inhibition, % at 10 µM. AID 624204. recombinant SENP1 catalytic domain, CyPet-SUMO1-YPet FRET cleavage. 360,000 compounds, 0.21% hits. Q9P0U3;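 active means inhibition at least 30% at 10 µM, raw YFP signal under a set limit, fluorescence ratio 0.5 to 1.5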;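 further: 0% = enzyme with DMSO and 100% = no enzyme wells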
Target sequence (Q9P0U3 419-644 limits assumed): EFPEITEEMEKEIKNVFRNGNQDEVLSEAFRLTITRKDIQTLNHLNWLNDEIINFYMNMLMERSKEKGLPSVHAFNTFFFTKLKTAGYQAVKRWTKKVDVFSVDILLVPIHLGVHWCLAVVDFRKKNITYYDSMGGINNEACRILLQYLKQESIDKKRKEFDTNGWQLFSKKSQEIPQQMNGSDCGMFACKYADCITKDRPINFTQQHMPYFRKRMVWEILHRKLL
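Compound: 10 µM single point, 0.5% DMSO; Test system: hSENP1 catalytic domain, recombinant; Timing: 50 min reaction at room temperature; Technique: FRET, CFP and YFP emission; Control set: no-enzyme wells low, DMSO-plus-enzyme wells high control.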
SENP8 block-1: inhibitors of human SENP8 protease. Q96LD8. purified SENP8, Z-RLRGG-aminoluciferin cleavage, luminescence. inhibition, % at 10 µM. 330,000 compounds, 1.2% hits; in the data active means inhibition above about 50%
Target sequence (Q96LD8 whole entry, looked up): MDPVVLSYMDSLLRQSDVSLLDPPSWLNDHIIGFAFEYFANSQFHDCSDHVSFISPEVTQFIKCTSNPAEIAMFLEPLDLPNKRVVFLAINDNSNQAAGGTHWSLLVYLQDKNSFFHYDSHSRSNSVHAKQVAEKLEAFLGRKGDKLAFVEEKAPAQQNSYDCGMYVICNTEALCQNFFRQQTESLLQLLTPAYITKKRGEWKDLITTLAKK
SENP8 block-2: inhibitors of human SENP8 protease | Q96LD8 | recombinant SENP8, Nedd8 substrate fluorescence | inhibition, % at 20 µM | 360,000 compounds, 0.64% hits | AID 602440; in the data active means inhibition mostly above about 40%, no sharp cut-off; inactive means mostly below about 27%
SENP7 block: inhibitors of human SENP7 protease; Q9BQF6; recombinant SENP7, Z-RLRGG-aminoluciferin luminescence, 40 min; inhibition, % at 5 µM; 330,000 compounds, 1.5% hits; AID 434973;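 active means inhibition above about 50% at the single test dose, limit read from the data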;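 further: plate controls were DMSO with enzyme for no effect and no enzyme buffer wells for full effect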
SENP8 conf: human SENP8 inhibition, confirmed; shares compounds with SENP7 block; Recombinant SENP8, Z-RLRGG-aminoluciferin luminescence, 60 min; inhibition, % at 12.5 µM; 6,200 compounds, 40% hits; AID 488912;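 active means mean inhibition across replicates above about 50%, limit read from the data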
SENP6 confirm: human SENP6 inhibition, confirmed; shares compounds with SENP7 block; recombinant SENP6, Z-RLRGG-aminoluciferin luminescence; inhibition, % at 12.5 µM; 6,200 compounds, 58% hits; AID 488915
SENP7 confirm: confirmation of human SENP7 protease inhibitors; 6,200 compounds, 69% hits; AID 488917; inhibition, % at 12.5 µM; recombinant SENP7, Z-RLRGG-aminoluciferin luminescence, 40 min; shares compounds with SENP7 block
Casp3 SENP sel: selectivity test for SENP inhibitors: human caspase-3 inhibition | shares compounds with SENP7 block | purified caspase-3, Z-DEVD-aminoluciferin luminescence, 60 min | inhibition, % at 12.5 µM | 6,200 compounds, 60% hits | AID 488918;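 active means mean inhibition above about 50%, limit read from the data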;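 further: plate controls were enzyme with DMSO for no effect and wells without caspase-3 for full effect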
Target sequence (P42574 28-227 limits assumed): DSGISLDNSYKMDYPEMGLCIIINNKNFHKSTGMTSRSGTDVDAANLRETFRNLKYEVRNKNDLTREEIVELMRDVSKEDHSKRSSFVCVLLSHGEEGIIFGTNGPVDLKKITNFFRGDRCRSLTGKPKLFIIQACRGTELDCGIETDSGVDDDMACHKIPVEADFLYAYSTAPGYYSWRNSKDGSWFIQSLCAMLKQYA
SENP luc ctr: interferes with luciferase luminescence in SENP counter-screen; shares compounds with SENP7 block; inhibition, % at 12.5 µM; 6,200 compounds, 39% hits; Pre-incubated SENP8/Z-RLRGG-aminoluciferin, luciferase luminescence interference;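 active means mean inhibition above about 50% when retested at one dose, limit read from the data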;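 further: plate controls were DMSO wells with completed reaction for no effect and substrate without enzyme for full effect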
Active calls of the source: *.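 How the source made its calls, unless noted: active means mean inhibition above about 50% in the one-dose retest (limit read from the data); inactive means the rest.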

Screening CCCCc1nc2cc(C(=O)NC3CCOC(C)(C)C3)ccc2o1 (centres undefined) returned Platelet DG rel -2.3, SENP6 block -12.2, SENP1 FRET inh -0.5, SENP8 block-1 -12.1, SENP8 block-2 12.7, SENP7 block 79.6*, SENP8 conf -14.3, SENP6 confirm -9.0, SENP7 confirm -10.7, Casp3 SENP sel -3.6 and SENP luc ctr -10.8.
O=C(CSc1ccc(Br)cc1)Nc1cccc(S(=O)(=O)N2CCOCC2)c1 was read as SENP6 block -17.9, SENP1 FRET inh 1.8, SENP8 block-1 -9.0, SENP8 block-2 0.2 and SENP7 block 15.9.
Cc1ccsc1/C=N/NC(=O)CO was read as Platelet DG rel -3.2, SENP6 block -2.3, SENP1 FRET inh -1.4, SENP8 block-1 -5.2, SENP8 block-2 0.0 and SENP7 block -2.2.
Screening COc1ccc2oc(C(=O)NCCc3ccccc3)c(C)c2c1 returned Platelet DG rel 1.3, SENP6 block 89.5*, SENP1 FRET inh -15.4, SENP8 block-1 84.1*, SENP8 block-2 -201.3, SENP7 block 88.4*, SENP8 conf 92.9*, SENP6 confirm 92.5*, SENP7 confirm 100.0*, Casp3 SENP sel 85.5* and SENP luc ctr 72.2*.
`O=C(O)c1cccc(COc2ccc3c(c2)CCC3)c1` gave Platelet DG rel -2.2, SENP6 block 97.0*, SENP1 FRET inh 0.6, SENP8 block-1 97.2*, SENP8 block-2 25.1, SENP7 block 98.9*, SENP8 conf 10.6, SENP6 confirm 100.9*, SENP7 confirm 103.6*, Casp3 SENP sel 98.9* and SENP luc ctr 99.6*.
`CN(Cc1cn(Cc2ccccc2)nn1)C1CN(Cc2cn(Cc3ccccc3)nn2)S(=O)(=O)C1` (centres undefined) gave SENP1 FRET inh 1.8 and SENP8 block-2 12.8.
`COc1ccc(-c2cc(-c3ccc(Cl)cc3)n[nH]2)c(O)c1` gave Platelet DG rel 0.1, SENP6 block 69.7*, SENP1 FRET inh 1.5, SENP8 block-1 64.3*, SENP8 block-2 19.1, SENP7 block 63.5*, SENP8 conf 25.4, SENP6 confirm 48.3, SENP7 confirm 86.6*, Casp3 SENP sel 13.5 and SENP luc ctr 66.5*.
Cc1ccsc1/C=N/NC(=O)C1CC(=O)N(c2ccc(F)cc2)C1 (centres undefined) was read as Platelet DG rel 12.9, SENP6 block 5.4, SENP1 FRET inh 1.4, SENP8 block-1 1.8, SENP8 block-2 6.7 and SENP7 block 0.2.
`O=C1c2ccc3c4c(ccc(c24)C(=O)N1c1cccc(O)c1)CC3` gave Platelet DG rel 0.9, SENP6 block 17.2, SENP1 FRET inh -109.4, SENP8 block-1 -2.1, SENP8 block-2 -155.0 and SENP7 block 0.5.
`c1ccc(-c2nnc(-c3ccco3)o2)cc1` gave Platelet DG rel -0.2, SENP6 block 46.9, SENP1 FRET inh 0.1, SENP8 block-1 16.2, SENP8 block-2 -77.7 and SENP7 block 43.8.
COC(=O)c1ccsc1NC(=O)CSc1nnnn1Cc1ccccc1 was read as SENP6 block -1.2, SENP1 FRET inh 8.8, SENP8 block-1 -4.1, SENP8 block-2 18.7 and SENP7 block -7.8.
Screening O=C(NC(=S)Nc1cc([N+](=O)[O-])ccc1O)c1ccc2c(c1)OCO2 returned Platelet DG rel 12.3, SENP6 block 90.4*, SENP1 FRET inh 3.0, SENP8 block-1 89.1*, SENP8 block-2 20.8, SENP7 block 81.4*, SENP8 conf 93.1*, SENP6 confirm 93.6*, SENP7 confirm 97.0*, Casp3 SENP sel 86.8* and SENP luc ctr 77.3*.
Screening COC(=O)c1ccccc1N/C=C/C(=O)c1ccc(Br)cc1 returned Platelet DG rel -9.6, SENP6 block 66.0*, SENP1 FRET inh -117.2, SENP8 block-1 4.1, SENP8 block-2 -207.2, SENP7 block 52.7*, SENP8 conf 12.2, SENP6 confirm 28.7, SENP7 confirm 47.3, Casp3 SENP sel 41.0 and SENP luc ctr 6.9.
Screening O=C1c2ccccc2C(=O)C1(CO)c1ccc(OC(F)F)cc1 returned Platelet DG rel 15.5, SENP6 block 94.0*, SENP1 FRET inh 1.0, SENP8 block-1 94.0*, SENP8 block-2 11.8, SENP7 block 2.6, SENP8 conf 4.4, SENP6 confirm 97.5*, SENP7 confirm 102.7*, Casp3 SENP sel 95.5* and SENP luc ctr 57.4*.
For Cc1cccc(NC(=O)COC(=O)c2cccc3c2C(=O)c2ccccc2C3=O)c1C the results were Platelet DG rel 0.8, SENP6 block -7.4, SENP1 FRET inh -2.7, SENP8 block-1 -8.5, SENP8 block-2 25.5 and SENP7 block -1.7.
Screening CCOc1ccc(-c2nc(CCl)cs2)cc1 returned Platelet DG rel inconclusive, SENP6 block 51.6*, SENP1 FRET inh 1.0, SENP8 block-1 28.1, SENP8 block-2 -23.5, SENP7 block 8.2, SENP8 conf 53.6*, SENP6 confirm 69.7*, SENP7 confirm 90.6*, Casp3 SENP sel 66.9* and SENP luc ctr 45.7.
Clc1cccc(CSc2ncnc3c2ncn3C2CCCCO2)c1 (centres undefined) was read as SENP1 FRET inh 2.4 and SENP8 block-2 16.6.
For CCOC(=O)c1c(C)[n+]([O-])c2ccc3c(non3O)c12 the results were Platelet DG rel 1.6, SENP6 block -6.4, SENP1 FRET inh 3.3, SENP8 block-1 -10.3, SENP8 block-2 5.3 and SENP7 block -3.5.
For Cc1ccc(S(=O)(=O)CC(=O)NC2CC2)cc1 the results were Platelet DG rel -7.9, SENP6 block -14.9, SENP1 FRET inh 0.5, SENP8 block-1 -4.0, SENP8 block-2 13.5 and SENP7 block 6.3.
`Cc1ccc(C)c(N(C)S(=O)(=O)c2cccc3nsnc23)c1` gave Platelet DG rel -1.5, SENP6 block -10.2, SENP1 FRET inh 0.6, SENP8 block-1 -0.3, SENP8 block-2 6.3 and SENP7 block -12.6.
Cc1cc(C(=O)O)ccc1N/C=C1\CCCC(C)C1=O (centres undefined) was read as Platelet DG rel -1.7, SENP6 block 79.5*, SENP1 FRET inh -10.5, SENP8 block-1 76.5*, SENP8 block-2 -43.5, SENP7 block 27.0, SENP8 conf 9.3, SENP6 confirm 88.9*, SENP7 confirm 98.6*, Casp3 SENP sel 62.3* and SENP luc ctr 88.0*.

Screens deposited in PubChem BioAssay by several laboratories.
